# High-throughput results from PubChem.
# rCAG RNA binder: binders of r(CAG) RNA repeats, primary screen, biochemical, fluorescence. r(CAG) RNA repeat, TO-PRO-1 dye displacement fluorescence. inhibition, % at 3 µM. actives 1.3% (n = 370,000);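 active = inhibition above the plate cutoff, the mean of all test compounds on that plate plus 3 SD, cut at about 35% in these data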;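 note: higher means more dye released from RNA so lower well fluorescence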
# Scp1 inh: Scp-1 phosphatase inhibitors, primary screen, biochemical, colorimetric, uHTS | Recombinant Scp1, phosphopeptide, malachite green phosphate absorbance | actives 0.88% (n = 340,000) | inhibition, % at 20 µM | Carboxy-terminal domain RNA polymerase II polypeptide A small phosphatase 1 (Homo … | AID 493091, 2011;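 active = inhibition above about 50% at 20 µM, limit read from the data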
# Target sequence (Q9GZU7 76-261 limits assumed): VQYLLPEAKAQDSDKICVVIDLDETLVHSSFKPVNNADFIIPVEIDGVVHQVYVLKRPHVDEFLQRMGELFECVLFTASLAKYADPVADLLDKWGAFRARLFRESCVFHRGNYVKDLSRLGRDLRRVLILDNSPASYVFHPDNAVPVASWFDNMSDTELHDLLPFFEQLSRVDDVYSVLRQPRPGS
#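 Test system: SCP-1 phosphatase catalytic domain, residues 76-261 | Compound dosing: One concentration, 20 µM, with 1.0% DMSO | Schedule: 45 min room-temperature reaction, 5 min colour, 30 min stabiliser | Detection: Absorbance at 630 nm | Read-out basis: % inhibition of SCP-1 phosphate liberation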
# LMPTP inh: LMPTP phosphatase inhibitors, primary screen, biochemical, fluorescence intensity, uHTS | AID 651560, 2012 | Low molecular weight phosphotyrosine protein phosphatase (Homo sapiens), P24666 | actives 0.22% (n = 360,000) | inhibition, % at 20 µM | recombinant LMPTP-A, OMFP fluorogenic substrate;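 active = compounds that cut the enzyme signal by at least half of the control window in the single-dose screen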
# Target sequence (P24666 whole entry, looked up): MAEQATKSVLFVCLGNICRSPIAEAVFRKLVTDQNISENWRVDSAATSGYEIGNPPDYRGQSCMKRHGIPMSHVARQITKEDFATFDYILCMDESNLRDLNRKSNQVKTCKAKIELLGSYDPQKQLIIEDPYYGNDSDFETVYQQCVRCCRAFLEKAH
#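 Assay system: LMPTP-A phosphatase enzyme | Input: 0.625 nM enzyme | Also added: Fluorogenic phosphatase substrate OMFP at 400 µM final | Compound dosing: One test concentration per compound, 20 µM, with 3% DMSO overall | Schedule: 50 min enzyme reaction at room temperature, protected from light | Signal: Fluorescence intensity | Benchmarks: no-enzyme and uninhibited controls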
# NadD inh: inhibitors of S. aureus NadD, primary screen, biochemical, colorimetric, uHTS; AID 602399, 2012; actives 0.78% (n = 360,000); Nicotinate-nucleotide adenylyltransferase NadD (Staphylococcus aureus N315); purified NadD enzyme, colorimetric absorbance read-out; inhibition, % at 20 µM; in the data active = inhibition above about 26%
# STEP block: STEP phosphatase inhibitors, primary screen, biochemical, fluorescence intensity, uHTS | inhibition, % at 20 µM | actives 0.25% (n = 360,000) | recombinant STEP, OMFP fluorogenic substrate;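 active = inhibition at 20 µM, scaled per plate between control wells, above about 37%, limit read from the data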
#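 System: isolated STEP enzyme; schedule: 20 min enzyme reaction at room temperature, protected from light; medium: Bis-Tris buffer pH 6.0, 2.5 mM DTT, 0.005% Tween 20; signal: fluorescence, 480/540 nm; dosing: single compound dose of 20 µM, 1% DMSO final; also added: OMFP substrate, 25 µM final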
# Scp1 confirm: Scp-1 phosphatase inhibitors, retest, confirmation, biochemical, colorimetric, single concentration. recombinant SCP-1 catalytic domain, phosphate release, malachite green absorbance. shares compounds with Scp1 inh. inhibition, % at 20 µM. actives 61% (n = 2,500). AID 540281, 2011
# Scp-1 MG ctr: colorimetric readout interference by compounds, confirmation, artefact control for Scp-1 inhibitor project, biochemical, single concentration; shares compounds with Scp1 inh; Colorimetric interference counterscreen, malachite green absorbance 630 nm; apparent inhibition (interference), % at 20 µM; 2,500 tested, under 10 active; AID 540313, 2011;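 note: compounds added after enzyme reaction finished so only phosphate colour detection is probed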
# Scp1 DSF: Scp-1 binding by thermal shift, confirmation, orthogonal assay for Scp-1 inhibitor project, biophysical, differential scanning fluorimetry. thermal shift relative to vanadate control, % at 40 µM. AID 540329, 2011. actives 25% (n = 1,500). shares compounds with Scp1 inh. Recombinant SCP1, Sypro Orange thermal shift Tm;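 active = substances whose mean melting-temperature shift, as a percentage of the reference inhibitor's shift, reaches about 5.3%, limit read from the data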
# A number is an active result; - = inactive; . = no result shown. This is a sample that favours compounds with a hit; in the whole collection about 2.6% have one here.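 Rule for the calls, unless noted: active = inhibition of at least 30% at 20 µM; inactive = the rest.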
SMILES,rCAG RNA binder,Scp1 inh,LMPTP inh,NadD inh,STEP block,Scp1 confirm,Scp-1 MG ctr,others
O=C(CSc1nc2ccccc2c(=O)n1Cc1ccco1)NCc1ccco1,-,74,-,-,-,74,-,Scp1 DSF=-
O=C(Nc1nc(-c2cccnc2)cs1)c1ccccc1Cl,-,-,-,-,-,.,.,
CCCCc1nn2c(N)c(/C=C3\C=Nc4ccccc43)c(=O)nc2s1,-,-,-,-,-,.,.,
CC12CCC(C[N+](C)(C)C1)C2(C)C (stereo not drawn),-,85.9,-,-,-,95.6,-,Scp1 DSF=-
COc1cccc(-c2cc(C(C)=O)c3n(c2=O)CCC3)c1OC,-,.,.,.,.,.,.,
CC(=O)OCC1=C(C(=O)O)N2C(=O)C(NC(=O)C(C)Cn3nc(C)c(Cl)c3C)C2SC1 (stereo not drawn),-,53,-,-,-,67,-,Scp1 DSF=-
C[C@H](O)[C@@H]1CN2CCc3c([nH]c4cccc(-c5ccccc5)c34)[C@@H]2C[C@@H]1N(C)C(=O)c1ccco1,-,.,.,.,.,.,.,
O=C(COC(=O)c1ccco1)Nc1nc2c(F)c(F)c(F)cc2s1,-,-,-,-,-,.,.,
O=S(=O)(c1ccccc1)n1c(CN2CCOCC2)nc2ccccc21,-,.,.,.,.,.,.,
CCC1(c2ccccc2)NC(=O)N(CC(=O)N(C)CC(=O)Nc2c(C)cccc2C)C1=O (stereo not drawn),-,-,-,-,-,-,-,
CC1CCCCN1Cc1c(O)ccc2c(=O)c(-c3ccc(Cl)cc3)coc12 (stereo not drawn),-,-,-,-,-,.,.,
COC(=O)[C@]12C[C@H](CC(=O)NCCC(C)C)C(=O)N(Cc3cccc4ccccc34)C1=C[C@H](C(C)(C)C)O[C@@H]2C,-,.,.,.,.,.,.,
COc1ccccc1-c1ccc(OCCCN2CCC(C(O)(c3ccccc3)c3ccccc3)CC2)cc1,-,.,.,.,.,.,.,
O=C(CC1Oc2ccccc2NC1=O)NCCCN1CCCC1=O (stereo not drawn),-,-,-,-,-,-,-,
C[C@H](CO)N1C[C@H](C)[C@@H](CN(C)C(=O)Nc2ccc(C(F)(F)F)cc2)Oc2ccc(NC(=O)Nc3ccc(C(F)(F)F)cc3)cc2C1=O,-,-,-,-,-,.,.,
O=C1NCCN1CCNS(=O)(=O)c1ccc(F)c(Cl)c1,-,-,-,-,-,-,-,
CCCCn1c(SCC(=O)NCc2ccco2)nc2ccccc2c1=O,-,-,-,-,-,.,.,
CCC(CC)c1nn2c(N)c(/C=C3\C=Nc4ccccc43)c(=O)nc2s1,-,-,-,-,-,.,.,
Cc1cc(C)cc(NC(=O)C2CCCN2S(=O)(=O)c2ccc3c(c2)n(C)c(=O)c(=O)n3C)c1 (stereo not drawn),-,-,-,-,-,.,.,
O=C(NNC(=O)c1ccc(Cl)cc1Cl)c1ccc2ccccc2c1,-,-,-,-,-,-,-,
COc1ccc(Cn2c(C3CCCCC3)nc3c(c(=O)c4ccccc4n3C)c2=O)cc1,.,87.2,.,.,.,54.7,-,Scp1 DSF=-
C[C@@H]1CN([C@H](C)CO)C(=O)Cc2cc(NS(=O)(=O)c3cn(C)cn3)ccc2O[C@H]1CN(C)S(=O)(=O)c1ccc(Cl)cc1,-,65.0,-,-,-,-,-,
O=C(O)c1ccc2c(c1)C(=O)/C(=C/c1ccccc1)C2=O,-,76,-,-,-,53,-,Scp1 DSF=23
C[N+]1(CC(=O)OCCCc2ccccc2)CCOCC1,-,99.6,-,-,-,80.5,-,Scp1 DSF=-
CCC(=O)N1CCc2cc(Br)c(S(=O)(=O)NCCCN(C)Cc3ccccc3)cc21,-,.,.,.,.,.,.,
SMILES,rCAG RNA binder,Scp1 inh,LMPTP inh,NadD inh,STEP block,Scp1 confirm,Scp-1 MG ctr,others
CCOc1cc(/C=C(\C#N)C(=O)Nc2cccc(C(=O)O)c2)cc(Br)c1OC(=O)c1ccc(OC)cc1,-,-,-,-,-,.,.,
CC1=NC(C(F)(F)F)(C(F)(F)F)C(C#N)=C(C)N1,-,56.2,-,-,-,-,-,
CC(C)NC(=O)N(C)C[C@H]1Oc2ccc(NC(=O)c3ccncc3)cc2C(=O)N([C@H](C)CO)C[C@@H]1C,-,73.4,-,-,-,-,-,
CN(/N=C/c1ccncc1)C1=NCCN1,-,85.5,-,-,-,-,-,
Cc1ccccc1N1C(S)=C(C#N)C(=O)NC1c1ccco1 (stereo not drawn),-,-,-,-,-,.,.,
O=C(CSc1nnc(-c2ccc(Cl)cc2)n1-c1ccccc1)Nc1ccc(Oc2ccccc2)cc1,-,.,.,.,.,.,.,
O=C(Nc1ccnc(=O)[nH]1)c1sc2ccccc2c1Cl,-,98.2,-,-,-,66.6,-,Scp1 DSF=-
Cc1noc(C)c1NC(=O)N(C)C[C@H]1Oc2ccc(NS(=O)(=O)c3cn(C)cn3)cc2C(=O)N([C@H](C)CO)C[C@@H]1C,-,63.8,-,-,-,-,-,
O=c1c2ccccc2nc2sc(Nc3ccc(F)cc3)nn12,-,92.4,-,-,-,74.3,-,Scp1 DSF=-
COc1ccc2c(c1)c(=O)oc1cc(OCC(=O)NC3CCCCC3)ccc12,-,70.5,-,-,-,55.6,-,Scp1 DSF=-
O=C(O)c1ccc(COc2ccc(CO)cc2Cl)cc1,-,-,-,-,-,.,.,
